Measured values taken from ChEMBL document CHEMBL1121448, “Adrenergic receptor agonists. Benzofuranylethanolamines” (1980).

How the values were obtained:
[1] = target: Beta-2 adrenergic receptor (Homo sapiens) (UniProt P07550); test: Tested for agonistic effect on peripheral vascular resistance (PR) against beta-2 adrenergic receptor in cat; format: functional; conditions: Felis catus; target entry is the homologue from another species
In short: (§1)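 Reserpinized, bilaterally vagotomized cats, pentobarbital-anesthetized (30 mg/kg ip, then 0.1 (mg/min)/kg infusion), artificially ventilated. Heart rate was recorded by cardiotachograph from carotid pressure. Hind-leg vascular resistance was read as perfusion pressure under constant-flow autoperfusion. Test compound was infused iv into the femoral vein for 10 min at 1.0 mL/min, in five stepwise raised concentrations.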

[2] = target: Beta-1 adrenergic receptor (Homo sapiens) (UniProt P08588); test: Tested for antagonistic effect on heart rate against beta-1 adrenergic receptor in cat; format: functional, tissue-based; conditions: Felis catus, target entry is the homologue from another species; in short: as §1
Sequence of Beta-1 adrenergic receptor (Homo sapiens) (P08588 whole entry, looked up): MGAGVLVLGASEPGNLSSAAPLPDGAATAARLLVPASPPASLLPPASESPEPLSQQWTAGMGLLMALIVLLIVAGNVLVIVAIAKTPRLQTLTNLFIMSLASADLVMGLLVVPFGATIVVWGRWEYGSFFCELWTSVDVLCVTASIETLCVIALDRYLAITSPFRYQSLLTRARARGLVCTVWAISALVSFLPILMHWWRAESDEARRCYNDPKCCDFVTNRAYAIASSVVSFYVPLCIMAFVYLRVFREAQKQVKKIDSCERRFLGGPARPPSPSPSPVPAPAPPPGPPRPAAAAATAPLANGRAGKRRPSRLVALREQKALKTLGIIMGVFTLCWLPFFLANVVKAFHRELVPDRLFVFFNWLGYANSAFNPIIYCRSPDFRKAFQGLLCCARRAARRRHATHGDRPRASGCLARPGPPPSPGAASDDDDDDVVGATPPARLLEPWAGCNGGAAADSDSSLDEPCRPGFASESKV

[3] = target: Beta-1 adrenergic receptor (Homo sapiens) (UniProt P08588); test: Tested for agonistic effect on heart rate against beta-1 adrenergic receptor in cat; format: functional, tissue-based; conditions: Felis catus, target entry is the homologue from another species; in short: as §1
Felis catus = organism: Felis catus; test: Intrinsic activity as percentage of heart rate (HR max) in cat was determined; format: functional; in short: as §1
[4] = target: Beta-2 adrenergic receptor (Homo sapiens) (UniProt P07550); test: Tested for agonistic effect on peripheral vascular resistance (PR) against beta 2 adrenergic receptor in cat; format: functional; conditions: Felis catus; target entry is the homologue from another species; in short: as §1

Sequence of Beta-2 adrenergic receptor (Homo sapiens) (P07550 whole entry, looked up, the tested form may be a part): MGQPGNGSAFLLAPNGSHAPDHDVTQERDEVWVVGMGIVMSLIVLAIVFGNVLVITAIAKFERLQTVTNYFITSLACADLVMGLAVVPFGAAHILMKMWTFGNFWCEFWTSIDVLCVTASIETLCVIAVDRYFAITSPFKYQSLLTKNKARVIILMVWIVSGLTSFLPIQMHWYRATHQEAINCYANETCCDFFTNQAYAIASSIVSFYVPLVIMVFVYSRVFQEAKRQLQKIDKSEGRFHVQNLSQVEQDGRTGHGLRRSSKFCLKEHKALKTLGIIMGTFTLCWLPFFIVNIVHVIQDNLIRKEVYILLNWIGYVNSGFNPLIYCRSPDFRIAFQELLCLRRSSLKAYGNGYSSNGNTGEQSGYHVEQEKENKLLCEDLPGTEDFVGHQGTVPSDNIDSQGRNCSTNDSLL

Structure (SMILES): CC(C)NCC(O)c1cc2cc(O)ccc2o1 (stereo not given)
- KB [1]: 1.12 µM/kg
- KB [2]: 0.34 µM/kg
- KA [3]: 0.21 µM/kg
- HR (Felis catus): 80%

Structure (SMILES): CC(C)NC[C@H](O)COc1ccc(O)cc1 [PRENALTEROL]
- KA [3]: 0.025 µM/kg
- HR (Felis catus): 80%

Structure (SMILES): CC(C)NCC(O)c1cc2ccc(O)cc2o1 (stereo not given)
- KB [2]: 4.8 µM/kg
- KA [3]: 1.65 µM/kg
- KB [4]: 4.73 µM/kg
- HR (Felis catus): 27%
